Experimental data as given in ChEMBL document CHEMBL3632607, “Identification and SAR of Glycine Benzamides as Potent Agonists for the GPR139 Receptor” (ACS Med Chem Lett, 2015).
Values belong to the molecule of their own block, whether it stands above or below them. Activity calls are given as the source filed them. The rule behind the calls is not given here.

Columns and labels:
[1] = biological target: T1, Probable G-protein coupled receptor 139 (Homo sapiens, UniProt Q6DWJ6); test: Agonist activity at human GPR139 receptor expressed in HEK293 cells assessed as calcium mobilization by FLIPR assay; assay type: functional, cell-based
T1 sequence (Q6DWJ6 whole entry): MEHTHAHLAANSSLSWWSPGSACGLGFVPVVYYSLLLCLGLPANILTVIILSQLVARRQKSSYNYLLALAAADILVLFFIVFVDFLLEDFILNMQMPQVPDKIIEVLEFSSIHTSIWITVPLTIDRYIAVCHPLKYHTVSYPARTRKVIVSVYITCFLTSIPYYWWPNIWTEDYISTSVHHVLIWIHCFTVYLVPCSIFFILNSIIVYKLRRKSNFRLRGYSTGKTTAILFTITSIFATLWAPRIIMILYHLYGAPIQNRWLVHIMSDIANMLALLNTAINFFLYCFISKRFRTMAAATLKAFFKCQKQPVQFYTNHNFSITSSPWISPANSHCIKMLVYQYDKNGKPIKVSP

[2] = AUC in Sprague-Dawley rat at 1 mg/kg, iv and 5 mg/kg, po; assay type: ADME, organism-based; details: in vivo
Cytochrome P450 3A4 = Cytochrome P450 3A4 (Homo sapiens, UniProt P08684); test: Inhibition of CYP3A4 in human liver microsomes using midazolam as substrate up to 10 uM by LC-MS/MS analysis; assay type: ADME
Sequence of Cytochrome P450 3A4 (P08684 whole entry): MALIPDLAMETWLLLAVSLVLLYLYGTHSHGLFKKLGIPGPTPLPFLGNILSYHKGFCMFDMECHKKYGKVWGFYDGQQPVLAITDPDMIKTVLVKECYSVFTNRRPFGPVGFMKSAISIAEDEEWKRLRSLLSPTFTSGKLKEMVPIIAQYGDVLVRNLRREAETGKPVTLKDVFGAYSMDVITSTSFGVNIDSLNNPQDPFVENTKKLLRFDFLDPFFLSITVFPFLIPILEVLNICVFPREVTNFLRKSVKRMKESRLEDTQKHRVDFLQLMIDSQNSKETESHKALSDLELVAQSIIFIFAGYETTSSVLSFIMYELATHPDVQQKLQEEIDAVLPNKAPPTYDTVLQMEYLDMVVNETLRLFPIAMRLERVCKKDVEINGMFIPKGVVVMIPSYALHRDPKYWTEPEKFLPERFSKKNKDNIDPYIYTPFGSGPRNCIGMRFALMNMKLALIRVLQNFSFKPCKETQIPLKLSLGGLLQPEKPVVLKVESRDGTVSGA

[3] = biological target: T2, Protein Gpr142 (Rattus norvegicus) (UniProt F1LWD8); test: Agonist activity at rat GPR142 receptor
T2 sequence (whole entry): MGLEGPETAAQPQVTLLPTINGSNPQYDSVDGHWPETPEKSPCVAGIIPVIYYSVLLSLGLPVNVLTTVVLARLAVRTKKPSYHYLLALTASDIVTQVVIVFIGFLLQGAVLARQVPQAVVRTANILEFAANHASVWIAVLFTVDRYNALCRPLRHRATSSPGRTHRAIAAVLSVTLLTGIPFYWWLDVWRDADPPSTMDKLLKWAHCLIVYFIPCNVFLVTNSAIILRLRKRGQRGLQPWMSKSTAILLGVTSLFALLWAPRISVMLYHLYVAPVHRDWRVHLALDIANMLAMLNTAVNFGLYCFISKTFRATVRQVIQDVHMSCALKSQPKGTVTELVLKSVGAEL

[4] = Efflux ratio of apparent permeability from basolateral to apical side to apical to basolateral side in MDCK cells; assay type: ADME, cell-based, Canis lupus familiaris; details: dog
Method in brief: (§1)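 Permeability was measured in MDR1-transfected Madin Darby canine kidney (MDR1-MDCK) cells. Papp is given in units of 1 × 10–6 cm/s. The efflux ratio is Papp basal-to-apical divided by Papp apical-to-basal.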

Cytochrome P450 2C8 = biological target: T3, Cytochrome P450 2C8 (Homo sapiens, UniProt P10632); test: Inhibition of CYP2C8 in human liver microsomes using paclitaxel as substrate up to 10 uM by LC-MS/MS analysis; assay type: ADME
T3 sequence (P10632 whole entry): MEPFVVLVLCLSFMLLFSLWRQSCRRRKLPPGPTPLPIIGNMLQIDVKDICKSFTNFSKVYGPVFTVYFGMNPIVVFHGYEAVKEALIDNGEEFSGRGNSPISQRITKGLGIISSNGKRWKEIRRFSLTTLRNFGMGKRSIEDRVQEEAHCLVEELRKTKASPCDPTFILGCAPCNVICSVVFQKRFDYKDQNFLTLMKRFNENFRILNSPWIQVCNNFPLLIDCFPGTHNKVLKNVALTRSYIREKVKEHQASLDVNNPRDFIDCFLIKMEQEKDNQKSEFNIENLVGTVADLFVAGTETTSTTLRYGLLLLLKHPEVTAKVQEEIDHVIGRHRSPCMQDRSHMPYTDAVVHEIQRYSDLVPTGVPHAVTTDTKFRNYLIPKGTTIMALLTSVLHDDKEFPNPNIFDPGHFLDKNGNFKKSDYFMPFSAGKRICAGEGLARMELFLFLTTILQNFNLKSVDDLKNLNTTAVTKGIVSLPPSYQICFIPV

[5] = Volume of distribution at steady state in Sprague-Dawley rat at 1 mg/kg, iv and 5 mg/kg, po; assay type: ADME, organism-based; details: in vivo, read-out: Vdss
[6] = Cmax in Sprague-Dawley rat at 5 mg/kg, po; assay type: ADME, organism-based; parameters: dose 5 mg/kg, route oral; details: in vivo
[7] = Aqueous solubility of the compound in 30 mM phosphate buffer at pH 7 after 3 days; assay type: physicochemical
[8] = Ratio of drug level in brain to plasma in Sprague-Dawley rat at 1 mg/kg, iv and 5 mg/kg, po; assay type: ADME, organism-based; details: read-out: BPR
[9] = Clearance in Sprague-Dawley rat at 1 mg/kg, iv; assay type: ADME, organism-based; details: in vivo
[10] = Fraction unbound in rat brain at 0.1 to 10 uM after 6 hrs by LC-MS/MS analysis; assay type: ADME, tissue-based
[11] = biological target: T4, Probable G-protein coupled receptor 139 (Homo sapiens) (UniProt Q6DWJ6); test: Total binding affinity to human GPR139 receptor expressed in CHO-TRex cells at 10 nM after 60 mins by scintillation counting; assay type: cell-based
T4 sequence (whole entry): T1 sequence (Q6DWJ6 whole entry)
Method in brief: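 Whole CHO-TRex cells stably expressing human GPR139 were incubated with 10 nM of the tritiated ligand to measure total binding. Nonspecific binding was defined by blocking with 10 μM of an unlabelled reference GPR139 agonist. Specific binding was taken as total minus nonspecific.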

Cytochrome P450 1A2 = biological target: T5, Cytochrome P450 1A2 (Homo sapiens, UniProt P05177); test: Inhibition of CYP1A2 in human liver microsomes using phenacetin as substrate up to 10 uM by LC-MS/MS analysis; assay type: ADME
T5 sequence (P05177 whole entry): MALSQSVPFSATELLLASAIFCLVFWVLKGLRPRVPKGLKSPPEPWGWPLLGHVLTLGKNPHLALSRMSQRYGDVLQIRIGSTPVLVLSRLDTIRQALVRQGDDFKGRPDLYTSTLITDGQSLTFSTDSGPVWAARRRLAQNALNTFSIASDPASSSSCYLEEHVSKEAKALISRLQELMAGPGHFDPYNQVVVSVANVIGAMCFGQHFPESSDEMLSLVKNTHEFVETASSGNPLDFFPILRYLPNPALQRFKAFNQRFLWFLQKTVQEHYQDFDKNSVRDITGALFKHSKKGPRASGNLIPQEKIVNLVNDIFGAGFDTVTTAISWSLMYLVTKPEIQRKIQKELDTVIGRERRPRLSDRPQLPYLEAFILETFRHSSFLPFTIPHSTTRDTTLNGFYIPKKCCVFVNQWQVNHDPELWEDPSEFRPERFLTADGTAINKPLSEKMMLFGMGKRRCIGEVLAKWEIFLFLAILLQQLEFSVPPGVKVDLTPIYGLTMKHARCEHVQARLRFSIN

[12] = Apparent permeability of the compound in MDCK cells; assay type: ADME, cell-based, Canis lupus familiaris; details: dog; method in brief: as §1
Cytochrome P450 2C19 = Cytochrome P450 2C19 (Homo sapiens, UniProt P33261); test: Inhibition of CYP2C19 in human liver microsomes using S-mephenytoin as substrate up to 10 uM by LC-MS/MS analysis; assay type: ADME
Sequence of Cytochrome P450 2C19 (P33261 whole entry): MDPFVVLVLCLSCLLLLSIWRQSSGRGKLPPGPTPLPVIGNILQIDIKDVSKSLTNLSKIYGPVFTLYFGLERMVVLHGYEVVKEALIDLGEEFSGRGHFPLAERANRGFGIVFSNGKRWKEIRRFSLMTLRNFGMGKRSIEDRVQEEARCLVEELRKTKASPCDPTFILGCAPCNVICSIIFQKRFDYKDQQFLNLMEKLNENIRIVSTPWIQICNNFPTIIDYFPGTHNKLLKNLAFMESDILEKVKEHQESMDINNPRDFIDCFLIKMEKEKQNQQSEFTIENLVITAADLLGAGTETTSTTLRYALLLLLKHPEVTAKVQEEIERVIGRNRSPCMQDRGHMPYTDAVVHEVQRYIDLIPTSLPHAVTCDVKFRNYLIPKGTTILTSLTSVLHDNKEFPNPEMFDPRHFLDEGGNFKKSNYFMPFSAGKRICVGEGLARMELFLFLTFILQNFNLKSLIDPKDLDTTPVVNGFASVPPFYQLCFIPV

[13] = Aqueous solubility of the compound in 30 mM phosphate buffer at pH 2 after 3 days; assay type: physicochemical
[14] = Oral bioavailability in Sprague-Dawley rat at 5 mg/kg; assay type: ADME, organism-based; details: in vivo
Cytochrome P450 2D6 = Cytochrome P450 2D6 (Homo sapiens, UniProt P10635); test: Inhibition of CYP2D6 in human liver microsomes using dextromethorphan as substrate up to 10 uM by LC-MS/MS analysis; assay type: ADME
Sequence of Cytochrome P450 2D6 (P10635 whole entry): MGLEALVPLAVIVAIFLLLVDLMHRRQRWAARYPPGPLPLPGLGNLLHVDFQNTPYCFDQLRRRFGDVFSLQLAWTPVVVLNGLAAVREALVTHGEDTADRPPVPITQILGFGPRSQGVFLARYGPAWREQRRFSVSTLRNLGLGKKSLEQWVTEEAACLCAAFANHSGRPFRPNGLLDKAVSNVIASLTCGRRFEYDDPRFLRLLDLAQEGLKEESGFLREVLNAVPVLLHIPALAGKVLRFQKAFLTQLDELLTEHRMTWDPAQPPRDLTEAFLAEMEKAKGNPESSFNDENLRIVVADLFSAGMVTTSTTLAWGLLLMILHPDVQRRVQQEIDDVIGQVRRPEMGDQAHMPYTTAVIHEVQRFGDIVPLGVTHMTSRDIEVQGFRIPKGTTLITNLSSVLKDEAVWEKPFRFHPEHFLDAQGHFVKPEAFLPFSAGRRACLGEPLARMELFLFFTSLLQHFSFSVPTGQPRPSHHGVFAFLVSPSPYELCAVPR

[15] = Extraction ratio in rat liver microsomes at 1 uM after 1 hr by LC-MS/MS analysis; assay type: ADME; details: read-out: ERH
Method in brief: (§2)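 Extraction ratio is in vitro microsomal clearance divided by Q, the species-specific hepatic blood flow (human or rat).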

[16] = Fraction unbound in human plasma at 0.1 to 10 uM after 6 hrs by LC-MS/MS analysis; assay type: ADME, cell-free
[17] = Fraction unbound in rat plasma at 0.1 to 10 uM after 6 hrs by LC-MS/MS analysis; assay type: ADME, cell-free
Cytochrome P450 2C9 = Cytochrome P450 2C9 (Homo sapiens, UniProt P11712); test: Inhibition of CYP2C9 in human liver microsomes using diclofenac as substrate up to 10 uM by LC-MS/MS analysis; assay type: ADME
Sequence of Cytochrome P450 2C9 (P11712 whole entry): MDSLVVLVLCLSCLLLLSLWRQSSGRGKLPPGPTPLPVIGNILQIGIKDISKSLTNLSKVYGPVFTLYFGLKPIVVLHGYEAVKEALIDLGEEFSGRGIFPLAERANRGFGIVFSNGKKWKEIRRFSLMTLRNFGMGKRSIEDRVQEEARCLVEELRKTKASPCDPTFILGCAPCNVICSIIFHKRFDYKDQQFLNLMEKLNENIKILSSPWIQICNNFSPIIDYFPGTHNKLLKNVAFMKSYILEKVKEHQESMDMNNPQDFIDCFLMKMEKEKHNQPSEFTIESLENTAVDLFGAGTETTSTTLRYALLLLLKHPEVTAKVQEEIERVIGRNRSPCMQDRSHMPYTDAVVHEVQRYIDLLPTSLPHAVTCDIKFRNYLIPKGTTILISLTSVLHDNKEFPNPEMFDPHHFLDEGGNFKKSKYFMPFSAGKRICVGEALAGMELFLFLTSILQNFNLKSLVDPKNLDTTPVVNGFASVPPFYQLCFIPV

[18] = Extraction ratio in human liver microsomes at 1 uM after 1 hr by LC-MS/MS analysis; assay type: ADME; details: read-out: ERH; method in brief: as §2
[19] = Half life in Sprague-Dawley rat at 1 mg/kg, iv; assay type: ADME, organism-based; details: in vivo

- EC50 [1]: 46 nM
Compound: C[C@H](NC(=O)CNC(=O)c1cc(Cl)cc(Cl)c1)c1ccccc1

- EC50 [1]: 150 nM
Compound: C[C@H](NC(=O)CNC(=O)c1ccccc1Cl)c1ccccc1

- EC50 [1]: 52 nM
Compound: C[C@H](NC(=O)CNC(=O)c1cccc(C(F)(F)F)c1)c1ccccc1

- EC50 [1]: 670 nM
Compound: CC(NC(=O)CSC(=O)c1ccccc1)c1ccccc1 (stereo not given)

- AUC [2]: 683 ng·h/mL
- inhibition (INH) (Cytochrome P450 3A4): Not Active
- Activity [3]: inactive
- efflux ratio [4]: 1.7
- inhibition (INH) (Cytochrome P450 2C8): Not Active
- Vd [5]: 2.1 L/kg
- Cmax [6]: 317 ng/mL
- solubility at 72 h [7]: > 35 µM
- Kp [8]: 1.2
- clearance [9]: 53 mL/min/kg
- fraction unbound at 6 h, up to 10 µM [10]: 0.09
- Activity [11]: Active
- inhibition (INH) (Cytochrome P450 1A2): Not Active
- Papp [12]: 32 ×10⁻⁶ cm/s
- inhibition (INH) (Cytochrome P450 2C19): Not Active
- solubility at 72 h [13]: > 35 µM
- bioavailability [14]: 49%
- inhibition (INH) (Cytochrome P450 2D6): Not Active
- hepatic extraction ratio at 1 h, 1 µM [15]: 0.4
- fraction unbound at 6 h, up to 10 µM [16]: 0.1
- fraction unbound at 6 h, up to 10 µM [17]: 0.25
- inhibition (INH) (Cytochrome P450 2C9): Not Active
- hepatic extraction ratio at 1 h, 1 µM [18]: 0.3
- half-life [19]: 150 min
Compound: C[C@H](NC(=O)CNC(=O)c1cccc(Cl)c1)c1ccccc1

- EC50 [1]: 24 nM
Compound: C[C@H](NC(=O)CNC(=O)c1cc(F)cc(Cl)c1)c1ccccc1

- EC50 [1]: 43 nM
Compound: COc1cc(OC)cc(C(=O)NNC(=O)Nc2cccc3ccccc23)c1

- EC50 [1]: 66 nM
Compound: COc1cccc(C(=O)N[C@@H](C)C(=O)N[C@@H](C)c2ccccc2)c1

- EC50 [1]: 52 nM
Compound: C[C@H](NC(=O)CNC(=O)c1cccc(Cl)c1Cl)c1ccccc1

- EC50 [1]: 24 nM
Compound: Cc1cccc(C(=O)NCC(=O)N[C@@H](C)c2ccccc2)c1

- EC50 [1]: > 10000 nM
Compound: C[C@H](NCCNC(=O)c1cccc(Cl)c1)c1ccccc1

- EC50 [1]: 1700 nM
Compound: COc1cccc(C(=O)NCC(=O)N[C@H](C)c2ccccc2)c1

- EC50 [1]: 162 nM
Compound: C[C@H](NC(=O)CNC(=O)c1ccccc1)c1ccccc1

- EC50 [1]: 118 nM
Compound: C[C@H](NC(=O)CNC(=O)c1ccc(Cl)cc1)c1ccccc1

- EC50 [1]: 40 nM
Compound: C[C@H](NC(=O)CNC(=O)c1cc(Cl)ccc1Cl)c1ccccc1

- EC50 [1]: 193 nM
Compound: C[C@H](NC(=O)CNC(=O)c1ccc(Cl)c(Cl)c1)c1ccccc1

- EC50 [1]: 440 nM
Compound: COc1cccc(C(=O)N[C@H](C)C(=O)N[C@@H](C)c2ccccc2)c1

- inhibition (INH) (Cytochrome P450 3A4): Not Active
- efflux ratio [4]: 5.5
- inhibition (INH) (Cytochrome P450 2C8): Not Active
- EC50 [1]: 33 nM
- solubility at 72 h [7]: > 35 µM
- fraction unbound at 6 h, up to 10 µM [10]: 0.16
- inhibition (INH) (Cytochrome P450 1A2): Not Active
- Papp [12]: 16 ×10⁻⁶ cm/s
- inhibition (INH) (Cytochrome P450 2C19): Not Active
- solubility at 72 h [13]: > 35 µM
- inhibition (INH) (Cytochrome P450 2D6): Not Active
- hepatic extraction ratio at 1 h, 1 µM [15]: 0.8
- fraction unbound at 6 h, up to 10 µM [16]: 0.14
- fraction unbound at 6 h, up to 10 µM [17]: 0.36
- inhibition (INH) (Cytochrome P450 2C9): Not Active
- hepatic extraction ratio at 1 h, 1 µM [18]: 0.3
Compound: COc1cccc(C(=O)NCC(=O)N[C@@H](C)c2ccccc2)c1

- EC50 [1]: 283 nM
Compound: COc1cccc(C(=O)N[C@@H](CO)C(=O)N[C@@H](C)c2ccccc2)c1

Compound: COc1cc(OC)cc(C(=O)NCC(=O)N[C@@H](C)c2ccccc2)c1
- EC50 [1]: 32 nM

- EC50 [1]: 10000 nM
Compound: COc1cccc(C(=O)N[C@@H](Cc2ccccc2)C(=O)N[C@@H](C)c2ccccc2)c1

- EC50 [1]: 54 nM
Compound: C[C@H](NC(=O)CNC(=O)c1cccc(F)c1)c1ccccc1

- EC50 [1]: 46 nM
Compound: C[C@H](NC(=O)CNC(=O)c1cccc(OC(F)(F)F)c1)c1ccccc1

Compound: C[C@@H](NC(=O)CNC(=O)c1cccc(Cl)c1)c1ccccc1
- EC50 [1]: 2100 nM

- EC50 [1]: 78 nM
Compound: C[C@H](NC(=O)CNC(=O)c1cc(Cl)cc(Br)c1)c1ccccc1

- EC50 [1]: > 10000 nM
Compound: C[C@H](NC(=O)CNCc1cccc(Cl)c1)c1ccccc1

- EC50 [1]: 59 nM
Compound: C[C@H](NC(=O)CNC(=O)c1cccc(C#N)c1)c1ccccc1
